Reference: ChEMBL document CHEMBL2384906, “Biological activity, design, synthesis and structure activity relationship of some novel derivatives of curcumin containing sulfonamides” (Eur J Med Chem, 2013)
Converted amounts (≈) assume the structure as drawn. The source made the active and inactive calls. No cut-off for these calls is given here.

Assays:
Bacillus cereus [1] = experiment: Antimicrobial activity against Bacillus cereus MTCC 7350 after 24 hrs by broth micro serial dilution method; assay type: functional
Method in brief: (§1)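 This was broth microdilution in autoclaved Mueller-Hinton broth. 150 µL of compound per well was serially diluted […], and 50 µL of test organism was added. Plates were incubated 24 h at 37 °C and optical density was read.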

HepG2 = experiment: Cytotoxicity against human HepG2 cells after 24 hrs by MTT assay; assay type: functional, cell-based
Method in brief: (§2)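 The MTT assay seeded 5 × 10⁴ cells per well and grew them 24 h in RPMI 1640 with compound at 2.5–200 µM. Medium without cells was the blank and adriamycin the positive control. MTT was added for 4 h at 37 °C, formazan was solubilised, and absorbance was read at 570 nm. IC50 is the concentration that cuts viability 50% against untreated cells.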

HeLa = experiment: Cytotoxicity against human HeLa cells after 24 hrs by MTT assay; assay type: functional, cell-based; method in brief: as §2
Pseudomonas aeruginosa [2] = experiment: Antimicrobial activity against Pseudomonas aeruginosa ATCC 15499 after 24 hrs by broth micro serial dilution method; assay type: functional; details: ATCC 15499, 24 h; method in brief: as §1
Pseudomonas aeruginosa [3] = experiment: Antimicrobial activity against Pseudomonas aeruginosa ATCC 15499 assessed as diameter of inhibition zone at 80 uM after 24 hrs by Kirby -Baur disc diffusion method; assay type: functional
Method in brief: (§3)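 Kirby-Bauer disc diffusion was used. Acetone stocks (160 µM) were serially doubled down to 80, 40 and 20 µM. 4 µL of each went onto 5 mm sterile paper discs, which were dried 30 min at 50 °C. Inoculum was 1.5 × 10⁸ CFU/mL diluted to 3 × 10² CFU/mL, and 50 µL was spread on Mueller-Hinton agar. After 24 h at 37 °C the inhibition-zone diameter was measured. Ciprofloxacin served as positive control.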

Staphylococcus aureus [4] = experiment: Antimicrobial activity against Staphylococcus aureus ATCC 11632 assessed as diameter of inhibition zone at 80 uM after 24 hrs by Kirby -Baur disc diffusion method; assay type: functional; method in brief: as §3
Mus musculus = experiment: Antiinflammatory activity in mouse assessed as inhibition of carrageenan-induced increase in paw volume at 200 mg/kg administered 1 hr prior to carrageenan challenge measured after 3 hrs relative to control; assay type: functional
Method in brief: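 Mice were fasted 2 h and placed in groups of five. Controls received saline i.p. Phenylbutazone was given at 100 mg/kg i.p., curcumin at 200 mg/kg i.p., and derivatives at 200 mg/kg. After 1 h, 0.1 mL of 1% carrageenan in saline was injected subplantar into the right hind paw. Paw volume was followed by plethysmometer for 3 h, and % inhibition was calculated as (Vc − Vt)/Vc × 100.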

Curvularia lunata [5] = experiment: Antifungal activity against Curvularia lunata MTCC 581 after 48 hrs; assay type: functional; details: MTCC 581, 48 h
Aspergillus niger [6] = experiment: Antifungal activity against Aspergillus niger MTCC 1108 assessed as zone of inhibition at 40 uM after 48 hrs by disc diffusion method; assay type: functional; details: MTCC 1108, 48 h, read-out: IZ
Method in brief: (§4)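 Spores from 4-day potato dextrose agar cultures, suspended in sterile water at 1.5 × 10⁵ CFU/mL. 0.2 mL was spread on potato dextrose agar. 5 mm filter-paper discs soaked with test compound were laid on the lawn. Incubation was 48 h at 28 °C, then the inhibition zone was measured in mm. Fluconazole was the positive control and acetone the negative control.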

Curvularia lunata [7] = experiment: Antifungal activity against Curvularia lunata MTCC 581 assessed as zone of inhibition at 20 uM after 48 hrs by disc diffusion method; assay type: functional; details: MTCC 581, 48 h, read-out: IZ; method in brief: as §4
Aspergillus niger [8] = experiment: Antifungal activity against Aspergillus niger MTCC 1108 after 48 hrs; assay type: functional; details: MTCC 1108, 48 h
Aspergillus flavus [9] = experiment: Antifungal activity against Aspergillus flavus MTCC 1021 assessed as zone of inhibition at 40 uM after 48 hrs by disc diffusion method; assay type: functional; details: MTCC 1021, 48 h, read-out: IZ; method in brief: as §4
Curvularia lunata [10] = experiment: Antifungal activity against Curvularia lunata MTCC 581 assessed as zone of inhibition at 40 uM after 48 hrs by disc diffusion method; assay type: functional; details: MTCC 581, 48 h, read-out: IZ; method in brief: as §4
Trichoderma viride [11] = experiment: Antifungal activity against Trichoderma viride MTCC 1107 assessed as zone of inhibition at 80 uM after 48 hrs by disc diffusion method; assay type: functional; details: MTCC 1107, 48 h, read-out: IZ; method in brief: as §4
Curvularia lunata [12] = experiment: Antifungal activity against Curvularia lunata MTCC 581 assessed as zone of inhibition at 80 uM after 48 hrs by disc diffusion method; assay type: functional; details: MTCC 581, 48 h, read-out: IZ; method in brief: as §4
HCT-116 = experiment: Cytotoxicity against human HCT116 cells after 24 hrs by MTT assay; assay type: functional, cell-based; method in brief: as §2
Aspergillus flavus [13] = experiment: Antifungal activity against Aspergillus flavus MTCC 1021 assessed as zone of inhibition at 80 uM after 48 hrs by disc diffusion method; assay type: functional; details: MTCC 1021, 48 h, read-out: IZ; method in brief: as §4
Salmonella typhi [14] = experiment: Antimicrobial activity against Salmonella typhi ATCC 23564 assessed as diameter of inhibition zone at 80 uM after 24 hrs by Kirby -Baur disc diffusion method; assay type: functional; details: Salmonella enterica subsp. enterica serovar Typhi
Bacillus cereus [15] = experiment: Antimicrobial activity against Bacillus cereus MTCC 7350 assessed as diameter of inhibition zone at 80 uM after 24 hrs by Kirby -Baur disc diffusion method; assay type: functional; method in brief: as §3
Aspergillus flavus [16] = experiment: Antifungal activity against Aspergillus flavus MTCC 1021 after 48 hrs; assay type: functional; details: MTCC 1021, 48 h
Trichoderma viride [17] = experiment: Antifungal activity against Trichoderma viride MTCC 1107 assessed as zone of inhibition at 20 uM after 48 hrs by disc diffusion method; assay type: functional; details: MTCC 1107, 48 h, read-out: IZ; method in brief: as §4
Aspergillus niger [18] = experiment: Antifungal activity against Aspergillus niger MTCC 1108 assessed as zone of inhibition at 20 uM after 48 hrs by disc diffusion method; assay type: functional; details: MTCC 1108, 48 h, read-out: IZ; method in brief: as §4
Salmonella typhi [19] = experiment: Antimicrobial activity against Salmonella typhi ATCC 23564 after 24 hrs by broth micro serial dilution method; assay type: functional; details: Salmonella enterica subsp. enterica serovar Typhi
Escherichia coli [20] = experiment: Antimicrobial activity against Escherichia coli ATCC 35218 assessed as diameter of inhibition zone at 80 uM after 24 hrs by Kirby -Baur disc diffusion method; assay type: functional; method in brief: as §3
Escherichia coli [21] = experiment: Antimicrobial activity against Escherichia coli ATCC 35218 after 24 hrs by broth micro serial dilution method; assay type: functional; details: ATCC 35218, 24 h; method in brief: as §1
Aspergillus flavus [22] = experiment: Antifungal activity against Aspergillus flavus MTCC 1021 assessed as zone of inhibition at 20 uM after 48 hrs by disc diffusion method; assay type: functional; details: MTCC 1021, 48 h, read-out: IZ; method in brief: as §4
Staphylococcus aureus [23] = experiment: Antimicrobial activity against Staphylococcus aureus ATCC 11632 after 24 hrs by broth micro serial dilution method; assay type: functional; method in brief: as §1
QG-56 = experiment: Cytotoxicity against human QG56 cells after 24 hrs by MTT assay; assay type: functional, cell-based; method in brief: as §2
Aspergillus niger [24] = experiment: Antifungal activity against Aspergillus niger MTCC 1108 assessed as zone of inhibition at 80 uM after 48 hrs by disc diffusion method; assay type: functional; details: MTCC 1108, 48 h, read-out: IZ; method in brief: as §4
Trichoderma viride [25] = experiment: Antifungal activity against Trichoderma viride MTCC 1107 after 48 hrs; assay type: functional; details: MTCC 1107, 48 h
Trichoderma viride [26] = experiment: Antifungal activity against Trichoderma viride MTCC 1107 assessed as zone of inhibition at 40 uM after 48 hrs by disc diffusion method; assay type: functional; details: MTCC 1107, 48 h, read-out: IZ; method in brief: as §4

COc1cc(/C=C/C(=O)C(/N=N/c2ccc(S(=O)(=O)Nc3ccccn3)cc2)=C(O)/C=C/c2ccc(O)c(OC)c2)ccc1O
MIC (Bacillus cereus [1]): inactive
IC50 (HepG2): Not Active
IC50 (HeLa): 100 µM
MIC (Pseudomonas aeruginosa [2]): > 80 µM
diameter of the inhibition zone (DIZ) (Pseudomonas aeruginosa [3]): inactive
diameter of the inhibition zone (DIZ) (Staphylococcus aureus [4]): inactive
inhibition in vivo at 200 mg/kg (Mus musculus): 9.6%
MIC (Curvularia lunata [5]): 40 µM (≈ 25.1 µg/mL)
zone of inhibition at 40 µM (Aspergillus niger [6]): 11 mm
zone of inhibition at 20 µM (Curvularia lunata [7]): 10 mm
MIC (Aspergillus niger [8]): 40 µM (≈ 25.1 µg/mL)
zone of inhibition at 40 µM (Aspergillus flavus [9]): 12 mm
zone of inhibition at 40 µM (Curvularia lunata [10]): 13 mm
zone of inhibition at 80 µM (Trichoderma viride [11]): 17 mm
zone of inhibition at 80 µM (Curvularia lunata [12]): 17 mm
IC50 (HCT-116): Not Active
zone of inhibition at 80 µM (Aspergillus flavus [13]): 13 mm
diameter of the inhibition zone (DIZ) (Salmonella typhi [14]): inactive
diameter of the inhibition zone (DIZ) (Bacillus cereus [15]): inactive
MIC (Aspergillus flavus [16]): 40 µM (≈ 25.1 µg/mL)
zone of inhibition at 20 µM (Trichoderma viride [17]): 10 mm
zone of inhibition at 20 µM (Aspergillus niger [18]): 9 mm
MIC (Salmonella typhi [19]): inactive
diameter of the inhibition zone (DIZ) (Escherichia coli [20]): inactive
MIC (Escherichia coli [21]): > 80 µM
zone of inhibition at 20 µM (Aspergillus flavus [22]): 9 mm
MIC (Staphylococcus aureus [23]): inactive
IC50 (QG-56): Not Active
zone of inhibition at 80 µM (Aspergillus niger [24]): 14 mm
MIC (Trichoderma viride [25]): 40 µM (≈ 25.1 µg/mL)
zone of inhibition at 40 µM (Trichoderma viride [26]): 13 mm
